In brackets after ≈: the same amount, converted by molar mass.
Legend:
Format in all cases: functional
[1] = tested on: Bacillus subtilis; test: Antibacterial activity against Bacillus subtilis IMI347329 by microdilution method
Procedure, shortened: (§1)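 Broth microdilution with two-fold (×2) dilution series of compounds from 1.56 to 800 µg/mL, four replicates per concentration per test strain; MIC taken as the lowest concentration inhibiting growth. Nystatin (fungi) and chloramphenicol (bacteria) were run as positive controls over the same concentration range.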

[2] = tested on: Cladosporium herbarum; test: Antifungal activity against Cladosporium herbarum IMI300461 by microdilution method; procedure, shortened: as §1
[3] = tested on: Eurotium amstelodami; test: Antifungal activity against Eurotium amstelodami FC1021 by microdilution method; conditions: Aspergillus amstelodami; procedure, shortened: as §1
[4] = tested on: Pseudomonas syringae; test: Antibacterial activity against Pseudomonas syringae IMI347448 by microdilution method
Procedure, shortened: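 Two-fold broth microdilution MIC, four replicates per concentration per strain, over 1.56 to 800 µg/mL. Chloramphenicol served as the antibacterial positive control across the same concentration range.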

[5] = tested on: Botrytis cinerea; test: Antifungal activity against Botrytis cinerea IMI160282 by microdilution method; procedure, shortened: as §1
[6] = tested on: Plenodomus lingam; test: Antifungal activity against Leptosphaeria maculans IMI266355 by microdilution method; procedure, shortened: as §1

Molecule	MIC [1] [µg/mL]	MIC [2] [µg/mL]	MIC [3] [µg/mL]	MIC [4] [µg/mL]	MIC [5] [µg/mL]	MIC [6] [µg/mL]
O=Cc1ccc(C2COC(=O)C2)cc1 (stereo not drawn)	> 800	400 (≈ 2100 µM)	200 (≈ 1050 µM)	400 (≈ 2100 µM)	200 (≈ 1050 µM)	400 (≈ 2100 µM)
O=C(N[C@H](CO)[C@H](O)c1ccc([N+](=O)[O-])cc1)C(Cl)Cl [CHLORAMPHENICOL]	6.25 (≈ 19.3 µM)			3.13 (≈ 9.69 µM)		
NYSTATIN		25	50		50	100
O=Cc1ccc(-c2ccoc2)cc1	800 (≈ 4650 µM)	200 (≈ 1160 µM)	100 (≈ 581 µM)	200 (≈ 1160 µM)	200 (≈ 1160 µM)	200 (≈ 1160 µM)
